Activity calls are given as the source filed them. The rule behind the calls is not given here.
How the values were obtained:
[1] = target: D(2) dopamine receptor (Homo sapiens) (UniProt P14416); test: (§1) Negative allosteric modulation of recombinant human D2L receptor expressed in Flp-In CHO cells assessed as inhibition of dopamine-induced reduction in forskolin stimulated cAMP accumulation by measuring co-operativity factor preincubated for 30 mins followed by forskolin stimulation and measured after 30 mins by BRET assay; format: functional, cell-based
Sequence of D(2) dopamine receptor (Homo sapiens) (P14416 whole entry): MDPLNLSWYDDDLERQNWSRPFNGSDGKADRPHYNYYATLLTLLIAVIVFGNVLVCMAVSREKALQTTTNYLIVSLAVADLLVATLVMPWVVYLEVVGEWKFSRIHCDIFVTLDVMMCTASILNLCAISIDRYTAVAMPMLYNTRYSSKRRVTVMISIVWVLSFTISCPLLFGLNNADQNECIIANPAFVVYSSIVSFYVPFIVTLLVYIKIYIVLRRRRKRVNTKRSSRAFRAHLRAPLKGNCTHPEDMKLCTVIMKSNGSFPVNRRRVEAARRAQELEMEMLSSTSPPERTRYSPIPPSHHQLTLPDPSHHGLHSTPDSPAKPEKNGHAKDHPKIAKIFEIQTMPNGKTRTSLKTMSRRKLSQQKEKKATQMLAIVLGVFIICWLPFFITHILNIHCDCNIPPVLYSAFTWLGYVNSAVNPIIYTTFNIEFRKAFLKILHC

[2] = target: D(2) dopamine receptor (Homo sapiens) (UniProt P14416); test: as §1, with “modulation of dopamine efficacy” for “co-operativity factor”; format: functional, cell-based
[3] = target: D(2) dopamine receptor (Homo sapiens) (UniProt P14416); test: Displacement of [3H]Raclopride from recombinant human D2L receptor expressed in Flp-In CHO cell membranes after 2 to 3 hrs by microbeta counting method
Procedure, shortened: (§2)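 hD2LR FlpIn CHO membrane homogenate (15 µg protein) was co-incubated with 0.5 nM [3H]raclopride and test compound at 10^-3 to 10^-7 M (half-log dilutions from DMSO stock, in duplicate). Incubation was 2-3 h at 25 °C in HEPES buffer, pH 7.4. Nonspecific binding was defined with 10 µM haloperidol. Filtration was followed by scintillation counting. KB and cooperativity α were obtained from an allosteric ternary complex model.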

[4] = target: D(2) dopamine receptor (Homo sapiens) (UniProt P14416); test: Negative allosteric modulation of recombinant human D2L receptor expressed in Flp-In CHO cells assessed as inhibition of dopamine-induced reduction in forskolin stimulated cAMP accumulation preincubated for 30 mins followed by forskolin stimulation and measured after 30 mins by BRET assay; format: functional, cell-based
Homo sapiens = species: Homo sapiens; test: Selectivity ratio of Kb for recombinant D3 receptor (unknown origin) expressed in Flp-In CHO cell membranes to Kb for recombinant human D2L receptor expressed in Flp-In CHO cell membranes; format: cell-based
[5] = target: D(3) dopamine receptor (Homo sapiens) (UniProt P35462); test: Displacement of [3H]Raclopride from recombinant D3 receptor (unknown origin) expressed in Flp-In CHO cell membranes after 2 to 3 hrs by microbeta counting method
Sequence of D(3) dopamine receptor (Homo sapiens) (P35462 whole entry): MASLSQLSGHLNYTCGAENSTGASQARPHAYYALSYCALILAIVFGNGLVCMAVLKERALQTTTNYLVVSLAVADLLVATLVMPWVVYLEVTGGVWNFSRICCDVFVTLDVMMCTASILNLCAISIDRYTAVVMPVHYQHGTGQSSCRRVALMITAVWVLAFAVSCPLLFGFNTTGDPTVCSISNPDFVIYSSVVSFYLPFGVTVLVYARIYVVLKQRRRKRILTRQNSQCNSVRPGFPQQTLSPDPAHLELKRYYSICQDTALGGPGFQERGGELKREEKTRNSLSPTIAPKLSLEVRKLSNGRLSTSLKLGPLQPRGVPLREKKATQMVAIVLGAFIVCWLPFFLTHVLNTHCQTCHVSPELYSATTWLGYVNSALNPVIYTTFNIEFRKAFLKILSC
Procedure, shortened: (§3)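 In FlpIn CHO membranes expressing hD3R, compound was tested for displacement of [3H]raclopride in equilibrium binding. Competition curves were fitted with an allosteric ternary complex model to give KB and the net cooperativity factor with [3H]raclopride. Data are at least three independent experiments in duplicate.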

[6] = target: D(2) dopamine receptor (Homo sapiens) (UniProt P14416); test: as §1, with “factor up to 100 uM” for “factor”; format: functional, cell-based
[7] = target: D(2) dopamine receptor (Homo sapiens) (UniProt P14416); test: Displacement of [3H]Raclopride from recombinant human D2L receptor expressed in Flp-In CHO cell membranes assessed as co-operativity factor after 2 to 3 hrs by microbeta counting method; procedure, shortened: as §2
[8] = target: D(3) dopamine receptor (Homo sapiens) (UniProt P35462); test: Displacement of [3H]Raclopride from recombinant D3 receptor (unknown origin) expressed in Flp-In CHO cell membranes assessed as co-operativity factor after 2 to 3 hrs by microbeta counting method; procedure, shortened: as §3
[9] = target: D(2) dopamine receptor (Homo sapiens) (UniProt P14416); test: Allosteric modulation of recombinant human D2L receptor expressed in Flp-In CHO cell membranes assessed as dissociation half life for [3H]Raclopride at 100 uM in presence of haloperidol after 2 to 3 hrs by microbeta counting method (reference value: 34.2 min); format: cell-based
Procedure, shortened: (§4)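 Membranes from FlpIn CHO cells stably expressing hD2LR were incubated with 0.5 nM [3H]raclopride for 60 min in HEPES/NaCl/MgCl2/EGTA/EDTA buffer, pH 7.4, at 25 °C. Dissociation was then started by adding 10 µM haloperidol, with or without modulator. Bound radioactivity was collected by filtration and scintillation counting. Curves were fitted for koff, and t1/2 = 0.6931/koff.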

[10] = target: D(2) dopamine receptor (Homo sapiens) (UniProt P14416); test: Allosteric modulation of recombinant human D2L receptor expressed in Flp-In CHO cell membranes assessed as dissociation of [3H]Raclopride at 100 uM in presence of haloperidol after 2 to 3 hrs by microbeta counting method (reference value: 0.02 +/- 0.004 /min); format: cell-based; procedure, shortened: as §4

SMILES | Activity [1] | log(activity) [1] | log(activity) [2] | Kb [3] | pKb [3] | Kb [4] | pKb [4] | Activity [2] | Selectivity ratio (Homo sapiens) | Kb [5] | pKb [5] | inhibition [6] | Activity [7] | log(activity) [7] | Activity [8] | log(activity) [8] | T1/2 [9] | K [10]
FC(F)(F)c1cccc(Nc2nc(CN3CCOCC3)nc3sc4c(c23)CCC4)c1 | 0.13 | -0.9 | 0 | 59 µM | 4.23 | 11.4 µM | 4.95 | – | – | – | – | – | – | – | – | – | – | –
COc1cccc(Nc2nc(CN3CCOCC3)nc3sc4c(c23)CCCC4)c1 | 0.19 | -0.73 | -0.53 | 48 µM | 4.32 | 8.02 µM | 5.1 | 0.29 | – | – | – | – | – | – | – | – | – | –
FC(F)(F)c1cccc(Nc2nc(CCCCN3CCOCC3)nc3sccc23)c1 | 0.13 | -0.88 | -1.21 | 19 µM | 4.71 | 1.4 µM | 5.85 | 0.06 | – | – | – | – | – | – | – | – | – | –
CCN(CC)c1nc(CCCCN2CCOCC2)nc2sccc12 | 0.05 | -1.34 | -0.82 | 3 µM | 5.51 | 1.3 µM | 5.89 | 0.15 | 3.5 | 0.9 µM | 6.06 | – | – | – | – | – | – | –
FC(F)(F)c1cccc(Nc2nc(CN3CCOCC3)nc3sccc23)c1 | – | – | – | – | 3.91 | – | – | – | – | – | – | inactive | – | – | – | – | – | –
FC(F)(F)c1cccc(Nc2nc(CN3CCOCC3)nc3sc(Cc4ccccc4)cc23)c1 | – | – | – | 50 µM | 4.3 | – | – | – | – | – | – | inactive | – | – | – | – | – | –
FC(F)(F)c1cccc(Nc2nc(CN3CCOCC3)nc3sc(C4CCCCC4)cc23)c1 | 0.13 | -0.9 | 0 | 45.8 µM | 4.34 | 5.37 µM | 5.27 | – | – | – | – | – | – | – | – | – | – | –
CNc1nc(CN2CCOCC2)nc2sc3c(c12)CCCC3 | – | – | – | 53 µM | 4.28 | – | – | – | – | – | – | inactive | – | – | – | – | – | –
CCN(CC)c1nc(CC2CCOCC2)nc2sc3c(c12)CCCC3 | – | – | – | 35 µM | 4.45 | – | – | – | – | – | – | inactive | – | – | – | – | – | –
Cc1sc2nc(CN3CCOCC3)nc(Nc3cccc(C(F)(F)F)c3)c2c1C | – | – | – | – | 3.59 | – | – | – | – | – | – | inactive | – | – | – | – | – | –
c1ccc(Nc2nc(CN3CCOCC3)nc3sc4c(c23)CCCC4)cc1 | – | 0 | -0.95 | 99 µM | 4 | 7.46 µM | 5.13 | 0.11 | – | – | – | – | – | – | – | – | – | –
FC(F)(F)c1cccc(Nc2nc(CCCCN3CCOCC3)nc3sc4c(c23)CCCC4)c1 | 0.19 | -0.72 | -1.5 | 3.31 µM | 5.48 | 0.611 µM | 6.21 | 0.03 | 0.03 | – | 3.97 | – | 0.09 | -1.03 | 0.2 | -0.69 | – | –
FC(F)(F)c1cccc(Nc2nc(CN3CCCCC3)nc3sc4c(c23)CCCC4)c1 | 0.34 | -0.46 | -0.22 | 39 µM | 4.41 | 6.98 µM | 5.16 | 0.6 | – | – | – | – | – | – | – | – | – | –
CN(C)c1nc(CN2CCOCC2)nc2sc(Cc3ccccc3)cc12 | 0.68 | -0.17 | -0.84 | 30 µM | 4.51 | 4.9 µM | 5.31 | 0.15 | – | – | – | – | – | – | – | – | – | –
CCN(CC)c1nc(CN2CCOCC2)nc2sccc12 | 0.08 | -1.1 | -0.62 | 1.3 µM | 5.89 | 3.13 µM | 5.5 | 0.24 | 0.1 | 11 µM | 4.95 | – | – | – | – | – | – | –
Oc1cccc(Nc2nc(CN3CCOCC3)nc3sc4c(c23)CCCC4)c1 | 0.06 | -1.22 | -3 | 35 µM | 4.45 | 2.81 µM | 5.55 | – | – | – | – | – | – | – | – | – | – | –
FC(F)(F)c1cccc(Nc2nc(CCCN3CCOCC3)nc3sc4c(c23)CCCC4)c1 | 0.21 | -0.68 | -0.4 | 13 µM | 4.89 | 1.63 µM | 5.79 | 0.4 | – | – | – | – | – | – | – | – | – | –

SMILES | Activity [1] | log(activity) [1] | log(activity) [2] | Kb [3] | pKb [3] | Kb [4] | pKb [4] | Activity [2] | Selectivity ratio (Homo sapiens) | Kb [5] | pKb [5] | inhibition [6] | Activity [7] | log(activity) [7] | Activity [8] | log(activity) [8] | T1/2 [9] | K [10]
FC(F)(F)c1cccc(Oc2nc(CN3CCOCC3)nc3sc4c(c23)CCCC4)c1 | – | – | – | 22 µM | 4.66 | – | – | – | – | – | – | inactive | – | – | – | – | – | –
FC(F)(F)c1cccc(Nc2nc(CN3CCOCC3)nc3sc4c(c23)CCCCCC4)c1 | – | – | – | – | 3.98 | – | – | – | – | – | – | inactive | – | – | – | – | – | –
FC(F)(F)c1cccc(Nc2nc(CN3CCOCC3)nc3sc4c(c23)CCCCC4)c1 | – | – | – | 37 µM | 4.43 | – | – | – | – | – | – | inactive | – | – | – | – | – | –
CCN(CC)c1ncnc2sc3c(c12)CCCC3 | – | 0 | -3 | 17 µM | 4.76 | 1.92 µM | 5.72 | – | – | – | – | – | – | – | – | – | – | –
FC(F)(F)c1cccc(Nc2nc(CCN3CCOCC3)nc3sc4c(c23)CCCC4)c1 | 0.23 | -0.63 | 0 | 70 µM | 4.16 | 0.981 µM | 6.01 | – | – | – | – | – | – | – | – | – | – | –
CCN(CC)c1nc(CCCCN2CCOCC2)nc2sc3c(c12)CCCC3 | – | – | 1.07 | 16 µM | 4.79 | 1.77 µM | 5.8 | – | 1.6 | 10 µM | 4.99 | – | – | – | – | – | – | –
FC(F)(F)c1cccc(Nc2ncnc3sc4c(c23)CCCC4)c1 | – | 0 | -1.02 | 31 µM | 4.51 | 25.4 µM | 4.6 | 0.1 | 140 | 0.2 µM | 6.65 | – | 0.39 | -0.41 | 0.06 | -0.39 | – | –
FC(F)(F)c1cccc(Nc2nc(CN3CCOCC3)nc3scc(-c4ccccc4)c23)c1 | – | – | – | 48.6 µM | 4.31 | – | – | – | – | – | – | inactive | 0.13 | -0.88 | – | – | – | –
FC(F)(F)c1cccc(Nc2nc(CN3CCOCC3)nc3sc4c(c23)CCCC4)c1 | – | 0 | -0.55 | 16.6 µM | 4.78 | 3.87 µM | 5.41 | 0.28 | 57 | 0.3 µM | 6.54 | – | – | – | 0.39 | -0.4 | 18.1 min | 0.038 min⁻¹
FC(F)(F)c1cccc(Nc2nc(CN3CCOCC3)nc3scc(C4CCCCC4)c23)c1 | – | – | – | 38 µM | 4.42 | – | – | – | – | – | – | inactive | – | – | – | – | – | –
Fc1cccc(Nc2nc(CN3CCOCC3)nc3sc4c(c23)CCCC4)c1 | – | 0 | -0.4 | – | – | 8.39 µM | 5.08 | 0.4 | – | – | – | – | – | – | – | – | – | –
FC(F)(F)c1cccc(Nc2nc(CC3CCOCC3)nc3sc4c(c23)CCCC4)c1 | 0.13 | -0.89 | -0.63 | 100 µM | 3.99 | 0.622 µM | 6.22 | 0.23 | 2 | 52 µM | 4.28 | – | 0.39 | -0.41 | 0.37 | -0.44 | – | –
FC(F)(F)c1cccc(Nc2nc(CN3CCOCC3)nc3sc(-c4ccccc4)cc23)c1 | – | – | – | 45 µM | 4.35 | – | – | – | – | – | – | inactive | – | – | – | – | – | –
O=c1[nH]cnc2sc3c(c12)CCCC3 | – | – | – | – | – | – | – | – | – | – | – | inactive | – | – | – | – | – | –
CCN(CC)c1ncnc2sccc12 | – | 0 | -0.89 | 23 µM | 4.65 | 4.6 µM | 5.31 | 0.13 | – | – | – | – | 0.1 | -1.01 | – | – | – | –
FC(F)(F)c1cccc(Nc2ncnc3sccc23)c1 | 0.37 | -0.43 | 0 | 63 µM | 4.2 | 0.8 µM | 6.13 | – | – | – | – | – | – | – | – | – | – | –

Source: ChEMBL document CHEMBL4308833, “A Thieno[2,3- d]pyrimidine Scaffold Is a Novel Negative Allosteric Modulator of the Dopamine D2 Receptor” (J Med Chem, 2018)
